Drawing on ChEMBL document CHEMBL2010734, “A thiopyranchromenone and other chromone derivatives from an Endolichenic fungus, Preussia africana” (J Nat Prod, 2012), this text covers IC50 and Activity for six compounds.

SMILES strings stand for the structures. Active and inactive are the calls of the source. No cut-off for these calls is given here.

What all share (type): functional, cell-based
The subject of assay [1] is A549. Nature of the assay: Cytotoxicity against human A549 cells after 48 hrs by MTS assay. As to conditions: A549, 48 h. The gist of the method:
(§1)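 MTS assay in triplicate. Cells seeded at (2−5) × 10³ per well, with the number set by growth rate, and allowed to attach overnight. Medium then replaced with medium containing 0.1% DMSO or serial dilutions of compounds made from 100 mM DMSO stocks. Cisplatin served as positive control. Incubation 48 h at 37 °C in humidified 5% CO2. MTS added, then 90 min at 37 °C in the dark. IC50 derived.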
Background: Formazan colour is commonly taken as a measure of viable cells.

The test system of assay [2] is MCF7. Nature of the assay: Cytotoxicity against human MCF7 cells after 48 hrs by MTS assay. The note with it: MCF7, 48 h. The gist of the method: (§2)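 Cells seeded at (2−5) × 10^3 per well depending on growth rate, attached overnight, then medium replaced with medium containing test compound (serial dilutions from 100 mM DMSO stock) or 0.1% DMSO vehicle; cisplatin as positive control. Incubated 48 h at 37 °C, humidified 5% CO2. MTS added, 90 min at 37 °C in the dark, proliferation read. Triplicate.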

Assay [3] relates to HeLa. In words: Cytotoxicity against human HeLa cells after 48 hrs by MTS assay. The gist of the method: as §1
The subject of assay [4] is HCT-116. In words: Cytotoxicity against human HCT116 cells after 48 hrs by MTS assay. The note with it: HCT-116, 48 h. The gist of the method: as §1
Assay [5] has as its system A549. Nature of the assay: Cytotoxicity against human A549 cells at 20 ug/ml after 48 hrs by MTS assay. A digest of the protocol: as §2
Assay [6] relates to MCF7. Nature of the assay: Cytotoxicity against human MCF7 cells at 20 ug/ml after 48 hrs by MTS assay. The gist of the method: as §2
The test system of assay [7] is HeLa. In words: Cytotoxicity against human HeLa cells at 20 ug/ml after 48 hrs by MTS assay. A digest of the protocol: as §2
Assay [8] deals with HCT-116. Nature of the assay: Cytotoxicity against human HCT116 cells at 20 ug/ml after 48 hrs by MTS assay. A digest of the protocol: as §2

Regarding `COC1=CC(=O)c2c(O)cc(OC)c3c2[C@]1(O)COC3=O` [PREUSSOCHROMONE C], the IC50 (in general, the concentration at which inhibition is half-maximal) in assay [1] was 5.75 µM; in assay [2] it was 41.2 µM; in assay [3] it was 30 µM; in assay [4], 15.1 µM.
For the compound `COC(=O)[C@H]1c2c(oc3cccc(O)c3c2=O)C[C@](C)(O)[C@H]1O`, the result in assay [5], in assay [6], in assay [7] and in assay [8] was inactive.
For `COC(=O)[C@]1(O)[C@H](O)[C@H](C)[C@H]2Oc3cccc(O)c3C(=O)[C@H]21`, the outcome in assay [5], in assay [6], in assay [7] and in assay [8] was inactive.
For `COC(=O)[C@@]1(O)c2c(oc3cccc(O)c3c2=O)S[C@@H](C)[C@H]1O` [PREUSSOCHROMONE A], the half-maximal inhibitory concentration (IC50) in assay [1] came to 8.34 µM; in assay [3], 25.5 µM; in assay [4], 25.9 µM.
In the case of `COC(=O)[C@]1(O)[C@@H](O)[C@H](C)[C@H]2Oc3cccc(O)c3C(=O)[C@@H]21`, the outcome in assay [5], in assay [6], in assay [7] and in assay [8] was inactive.
`COC(=O)[C@]1(O)C(=O)[C@H](C)[C@H]2Oc3cccc(O)c3C(=O)[C@@H]21`: the outcome in assay [5], in assay [6], in assay [7] and in assay [8] was inactive.
